Source: PubChem BioAssay
Compounds with a hit are over-represented: about 4.8% of the library has one in this group of screens.
STAT1 activator: activators of IFN-gamma induced STAT1 signaling. NIH 3T3 STAT1-luciferase reporter, luminescence; 100% = IFN-gamma alone, no compound. activation (% of control), % at 5.5 µM. 200,000 tested, 2.6% active. AID 932;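 active = activation above the screen-wide mean activation plus 3 SD, cut at about 130% in these data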
FLuc inhib CS: inhibits firefly luciferase, flagging false hits in luciferase inhibition screens; ATPLite firefly luciferase biochemical luminescence, 10 min; inhibition, % at 10 µM; 200,000 tested, 1.5% active;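 active = inhibition above about 50% when tested at 10 µM, limit read from the data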
Target sequence (P08659 whole entry, looked up): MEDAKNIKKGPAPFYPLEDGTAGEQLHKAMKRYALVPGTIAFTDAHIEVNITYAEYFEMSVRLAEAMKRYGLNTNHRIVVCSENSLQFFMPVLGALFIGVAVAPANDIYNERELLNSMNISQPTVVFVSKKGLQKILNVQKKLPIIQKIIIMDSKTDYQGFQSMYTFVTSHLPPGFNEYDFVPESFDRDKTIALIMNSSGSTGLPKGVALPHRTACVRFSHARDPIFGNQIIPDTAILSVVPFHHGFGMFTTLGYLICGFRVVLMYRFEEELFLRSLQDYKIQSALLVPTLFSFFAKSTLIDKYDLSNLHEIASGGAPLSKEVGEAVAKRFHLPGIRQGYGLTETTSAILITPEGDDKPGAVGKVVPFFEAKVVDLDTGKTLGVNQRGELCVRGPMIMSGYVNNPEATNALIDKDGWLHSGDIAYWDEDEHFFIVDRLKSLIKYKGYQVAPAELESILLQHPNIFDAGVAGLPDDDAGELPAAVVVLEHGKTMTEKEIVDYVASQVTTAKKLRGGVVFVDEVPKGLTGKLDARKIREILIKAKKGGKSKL
APP 5'UTR act: APP 5'UTR luciferase reporter activation; SH-SY5Y APP 5'UTR luciferase reporter, luminescence; zero percent = DMSO vehicle wells; activation, % at 2 µM; 190,000 tested, 1% active; AID 1276;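 active = activation above a set limit, based on mean plus 3 SD of controls, cut at about 140% in these data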
NF-kB expr up: NF-kB expression increase, human neuronal cells; NF-kB reporter expression; active compounds read high; fold change at 12.5 µM; 190,000 tested, 1.6% active; in the data active = fold change above about 3.3
FLuc stim CS: affects firefly luciferase, flagging false hits in luciferase stimulation screens; 200,000 tested, under 10 active; ATPlite luciferase biochemical, luminescence, 10 min; 0 = ATP-free wells, 1 = DMSO control; activation factor at 10 µM;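 active = luciferase activation factor, scaled between plate controls, of at least 2 with compound at 10 µM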
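test system = cell-free luciferase reagent | medium = PBS as buffer for the ATP substrate | dosing = test compounds dosed from 2 mM stocks in 100% DMSO | incubation = 10 min at ambient temperature | detection = luminescence measurement of luciferase light output | benchmarks = low control with PBS replacing ATP, high control enzyme plus ATP without compound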
APP transl inh: APP translation inhibition; SH-SY5Y APP 5'UTR-luciferase reporter, luminescence; inhibition, % at 2 µM; 190,000 tested, 0.82% active; AID 1285;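 active = inhibition above a set limit, derived from the sample mean plus 3 SD, cut at about 45% in these data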
Each line names hits and unclear results; the compound was inactive in the other large screens.

COC(=O)c1ccc(CO/N=C2\CCCc3nonc32)cc1	STAT1 activator 138.9
CC(C)C(=O)Nc1nc2ccc(S(C)(=O)=O)cc2s1	none
COC(=O)c1c(NC(=O)COC(=O)CNC(=O)C2CCCCC2)sc(C)c1C	none
CC(/C=N/NC(=O)c1ccncc1)=C\c1ccccc1	FLuc inhib CS 60.7
CCOc1cccc2cc(-c3csc(NC(=O)CCC(=O)N4CCC(C)CC4)n3)c(=O)oc12	none
COc1ccc(N2CC(C(=O)N/N=C/c3ccc(C)cc3)CC2=O)cc1 (configuration not stated)	APP transl inh 83
COC(=O)/C=c1/sc2nc3ccccc3n2c1=O	none
Cc1cccc(-n2ncc3c(NCCCO)ncnc32)c1	STAT1 activator 140.6, FLuc inhib CS 52.7, APP 5'UTR act 135.4
CCOc1ccc(NC(=O)c2cccnc2Cl)c([N+](=O)[O-])c1	none
CCOc1ccc(NC(=O)Nc2cc(C)ccc2F)cc1	STAT1 activator 128.9
COc1ccccc1C(=O)NNC(=S)NC(=O)c1ccco1	none
CN(C)/C=C/C(=O)c1cnc(-c2ccccc2Cl)s1	STAT1 activator 139, NF-kB expr up 3.5
O=c1[nH]c2ccccc2nc1/C=C/c1ccc(O)cc1	STAT1 activator 138, FLuc inhib CS 54
CC1Oc2ccccc2C=C1/C=N/NC(=O)c1ccccc1 (configuration not stated)	STAT1 activator 133.1
CC1N/C(=C\C(=O)c2ccccc2)N(O)C1(C)C (configuration not stated)	STAT1 activator 134.0, FLuc inhib CS 63.3
CCN(Cc1ccncc1)Cc1cn(C)nc1-c1ccc(Oc2ccccc2)cc1	none
Cc1ccc(C(=O)Nc2nc(C(C)(C)C)cs2)s1	STAT1 activator 146, NF-kB expr up 5
Cc1ccccc1OCCCn1c(CO)nc2ccccc21	none
O=C(/C=C/c1ccc(Cl)c(Cl)c1)N1CCc2ccccc21	none
Cc1c(/C=N/NC(=O)C(NC(=O)c2ccc3c(c2)OCO3)C(C)C)c2ccccc2n1C (configuration not stated)	none
COc1ccc(-n2cc(CNC3CCC(O)CC3)c(-c3cccc(F)c3)n2)cc1 (configuration not stated)	none
Cc1cccc(NC(=O)c2ccccn2)c1C	none
CC(/C=N/NC(=O)c1ccc2nc(C)[nH]c2c1)=C\c1ccccc1	none
Cc1cc(/C=C(/C#N)C(=O)Nc2ccccc2)c(C)n1-c1cccnc1	STAT1 activator 149.7, FLuc inhib CS 50.3
CCN(CC)CCNC(=O)CCCNC(=O)Cn1cnc2sc(C)c(C)c2c1=O	none
C/C(=C\C=C(C#N)C#N)c1cc(C#N)c(N)o1	none
O=C(Cn1[nH]c(=O)c2ccccc2c1=O)NNC(=O)c1ccccc1	none
Cc1cc2nc(N)sc2cc1C	none
Oc1ccc(Cl)cc1CNc1ccc(Br)cn1	NF-kB expr up 4.9
CCC(Br)C(=O)Nc1ccc(OC)cc1 (configuration not stated)	none (no result: NF-kB expr up)
Cc1ccc(NCc2n[nH]c(=S)n2-c2ccccc2)c(C)c1	none
COC(=O)C1C(=O)/C(=C/N(C)C)C(=O)CC1(C)C (configuration not stated)	NF-kB expr up 6.2
O=C1/C(=C\c2ccc(O)cc2)SC(=S)N1c1cccnc1	none
NC(=O)c1ncc(C(F)(F)F)cc1Oc1cccnc1	none
c1ccc(-c2nnc(-c3ccco3)o2)cc1	STAT1 activator 138.3
N/C(=N\NC(=O)c1ccc(F)cc1)c1cc2ccccc2oc1=O	none
O=[N+]([O-])c1ccc(CSc2nc3ccccc3o2)cc1	STAT1 activator 132.2, APP 5'UTR act 177.4, NF-kB expr up 5.02
Cc1ccn2cc(-c3cccc(NC(=O)c4cccs4)c3)nc2c1	none
Cc1cc(SCCOc2ccccc2)nc(N)n1	STAT1 activator 129
CN1CCN(c2ccc([N+](=O)[O-])cc2C(=O)c2ccc(Br)cc2)CC1	APP transl inh 69
CC(C)(C)c1ccc(C2CC2C(=O)N/N=C\c2ccc[nH]2)cc1 (configuration not stated)	APP transl inh 80
CCCOc1ccc(-c2nnc(-c3ccncc3)o2)cc1	NF-kB expr up 3.7
Cc1nc2ccccn2c1-c1csc(Nc2cccc(O)c2)n1	APP transl inh 88.6
CC(=O)NC(=S)Nc1ccccc1N1CCCCC1	none
COc1ccc(-c2cc(N)n(S(=O)(=O)c3c(F)c(F)c(F)c(F)c3F)n2)cc1OC	none
COCCNC(=O)/C(C#N)=C/c1cc(C)n(C2CCCCC2)c1C	STAT1 activator 134.5, FLuc inhib CS 71.8, APP 5'UTR act 144.5
Cc1ccc(OCc2nc3ccccc3[nH]2)cc1	STAT1 activator 146.7, FLuc inhib CS 87.5, APP 5'UTR act 163.9
CCOC(=O)c1cc2sccc2n1CC(=O)C(C)(C)C	none
Cc1ccc(C2=N/C(=C/c3cccs3)C(=O)N2Nc2ccccc2)cc1	none (no result: APP 5'UTR act, APP transl inh)
O=[N+]([O-])c1ccc2nc(-c3ccccc3)oc2c1	STAT1 activator 148
Cc1ccc(NC(=O)c2ccc(OCC3CCCO3)cc2)cc1 (configuration not stated)	STAT1 activator 136, FLuc inhib CS 53, NF-kB expr up 3.4
Cc1cccc(NC2=C/C(=N/S(=O)(=O)c3cccs3)c3ccccc3C2=O)c1	none
CCn1c(C)cc(C=C2C(=O)c3ccccc3C2=O)c1C	FLuc inhib CS 79, APP 5'UTR act 156, NF-kB expr up 3.4
COC(=O)c1cn(NC(=O)c2cc([N+](=O)[O-])ccc2F)c(=O)c2ccccc12	STAT1 activator 139.1
Cc1cc(C(=O)CSc2nc3ccccc3[nH]2)c(C)n1CC1CCCO1 (configuration not stated)	APP 5'UTR act 189
COCCCNCCCCSc1ccc(Cl)cc1	none
CC(C)Cc1nn2c(N)c(/C=C3\C=Nc4ccccc43)c(=O)nc2s1	none
COc1ccc(-n2nc3cc(C)c(NC(C)=O)cc3n2)cc1	FLuc inhib CS 81
COc1cc(C(=O)N/N=C/c2ccsc2C)cc(OC)c1OC	APP transl inh 96
Nc1nonc1-c1nc2ccccc2n1CC(=O)NC1CCCC1	none
O=C1c2ccccc2C(=O)c2cc(NC(=O)C3CC3)ccc21	STAT1 activator 130, APP 5'UTR act 139, NF-kB expr up 4.5
c1ccc(-c2noc(-c3cccc4ccccc34)n2)cc1	STAT1 activator 141.6, NF-kB expr up 6.14
Cc1cccc(NC(=O)CN2C(=O)N/C(=C/c3cc(C)n(C(C)C)c3C)C2=O)c1	none
CCOC(=O)c1c(OCC)[nH]c2c1cc(O)c1ccccc12	none
CCN1CCN(C(=O)Nc2cccc3ccccc23)CC1	APP transl inh 57
c1ccc(-c2csc(NNC3=NCCCCC3)n2)cc1	STAT1 activator 132
Clc1ncccc1-c1nnn(-c2ccccc2)n1	STAT1 activator 133.5, FLuc inhib CS 70.5, NF-kB expr up 6.53
COc1ccc(Nc2nc3ccccc3c(=O)s2)c(OC)c1	none
NC(=O)CSc1nc(C2CC2)nc2sc3c(c12)CCCC3	STAT1 activator 149.7, FLuc inhib CS 51.6, APP 5'UTR act 139.8, NF-kB expr up 3.84
